Screening data deposited in PubChem BioAssay by Sanford-Burnham Center for Chemical Genomics.
Apaf-1 act – human Apaf-1 activation. O14727. Apaf-1 apoptosome caspase-3 activation, DEVD-Rh110 fluorescence; hits give low values. activity change, negative = activation, % at 20 µM. 0.31% of 330,000 active. AID 489031;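 active means activity change at or below -40% at 20 µM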
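Schedule: 30 min preincubation, 50 min reaction, room temperature / System: biochemical Apaf-1 apoptosome reconstitution / Medium: 20 mM HEPES pH 7.5 with CHAPS, BSA / Evaluation: Caspase-3 cleavage activity downstream of Apaf-1 activation / Detection: Caspase-3-released Rh110 fluorescence, 540 nm emission, 480 nm excitation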
Rh110 interf act – Rh110 signal interference in Apaf-1 activator counter-screen. shares compounds with Apaf-1 act. Rh110 fluorescence interference, quenched caspase reaction, Ex480/Em540. fluorescence interference (activity change), % at 20 µM, hits read low. 980 tested, under 10 active. AID 504616;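 active means mean activity change at or below -40% when tested at 20 µM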
Apaf-1 act conf2 – confirmation of human Apaf-1 activators; shares compounds with Apaf-1 act; reconstituted apoptosome caspase-3 activity, DEVD-Rh110 fluorescence; hits give low values; activity change, negative = activation, % at 20 µM; 5% of 980 active; AID 504617;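 active means mean activity change at or below -40%, meaning activation of 40% or more, at 20 µM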
Of the large screens only hits and unclear results are named; the others gave an inactive call (follow-up assays come after a bar, where shown). These entries were drawn from the full list.

COc1ccc(C(=O)O)cc1NC(=S)NC(=O)CSc1ccc(Cl)cc1	Apaf-1 act -151.7 | Rh110 interf act inactive | Apaf-1 act conf2 inactive
COc1ccc(OCc2cc(C(=O)NC3CCOC(C)(C)C3)no2)c2ccccc12 (stereo not given)	none
COc1ccc(CNC(=O)c2c(C)oc3c2C(=O)c2ccccc2C3=O)cc1	none
O=[N+]([O-])c1ccc(N/N=C/c2ccc(O)c(O)c2O)c(S(=O)(=O)N2CCOCC2)c1	none
COc1cc(CNc2ccc(O)cc2)cc(Br)c1OCc1ccccc1F	none
C#CCOCCOCCOCCNc1nc(N2CCN(C(=O)CCCCCCCCCCNC(=O)[C@@H](CCSC)n3cc(CCO)nn3)CC2)nc(N2CCN(C(=O)CCCCCCCCCCNC(=O)[C@H]([C@@H](C)CC)n3cc(CCCCN=C(N)N)nn3)CC2)n1	none
COc1cc(/C=N/N=C2/C(=O)Nc3ccccc32)ccc1O	Apaf-1 act -445 | Rh110 interf act inactive | Apaf-1 act conf2 inactive
CCC(C)NCCOCCOc1ccc(Br)cc1 (stereo not given)	Apaf-1 act -47.5 | Rh110 interf act inactive | Apaf-1 act conf2 inactive
COc1ccc(/C=C2/C(=O)N(c3c(F)c(F)c(F)c(F)c3F)N=C2C)cc1	none
O=C(O)c1cccc(NC2=C(N3CCOCC3)C(=O)c3ccccc3C2=O)c1	none
CC(C)CC(=O)N[C@H](C(=O)N[C@H](C(=O)N[C@@H](CC(C)C)[C@@H](O)CC(=O)N[C@@H](C)C(=O)N[C@@H](CC(C)C)[C@@H](O)CC(=O)O)C(C)C)C(C)C	Apaf-1 act -239 | Rh110 interf act -234 | Apaf-1 act conf2 inactive
CCCCCCCCCCOC(=O)Cn1c(COc2ccc(Cl)cc2)[n+](C)c2ccccc21	none
O=C1C(Cl)=C(NCCN2CCCCC2)C(=O)c2ccccc21	none
COc1ccc(CC(=O)N(C)CC(=O)Nc2c(C)cccc2C)cc1S(=O)(=O)N1CCOCC1	none
CC(C)C[C@H](NC(=O)c1nc[nH]c1C(=O)N[C@@H](CCCCN)C(=O)OC(C)(C)C)C(=O)OC(C)(C)C	none
Cc1cc(N(CCO)CCO)ccc1N=Nc1cc(F)ccc1F	none
CC(C)c1c(Cl)c(O)c(-c2ccccc2)c(=O)n1-c1ccc(F)cc1	Apaf-1 act -40 | Rh110 interf act inactive | Apaf-1 act conf2 inactive
CN(C)S(=O)(=O)Oc1cccc(C(=O)Nc2ccc(Cl)c(Cl)c2)c1	Apaf-1 act -40 | Rh110 interf act inactive | Apaf-1 act conf2 inactive
COc1cccc(N2CCN(C(=O)c3ccc(=O)oc3)CC2C)c1 (stereo not given)	Apaf-1 act -332 | Rh110 interf act inactive | Apaf-1 act conf2 inactive
O=C(Nc1ccncc1NC(=O)c1cccc([N+](=O)[O-])c1)c1cccc([N+](=O)[O-])c1	Apaf-1 act -40.3 | Rh110 interf act inactive | Apaf-1 act conf2 inactive
Cc1ccc(C)n1-c1nn(S(=O)(=O)c2cccc3cccnc23)c2cccc(F)c12	Apaf-1 act -40 | Rh110 interf act inactive | Apaf-1 act conf2 inactive
CSc1ccc(CN(C)C(=O)c2cccc(S(=O)(=O)NCc3ccccc3)c2)cc1	none
C=CCNc1nc(Cl)nc(Nc2ccc(OCC)cc2)n1	Apaf-1 act -51 | Rh110 interf act inactive | Apaf-1 act conf2 inactive
CCN(c1ccccc1)S(=O)(=O)c1ccc(Cl)c(NC(=O)COC(=O)c2cc(O)c3ccccc3c2O)c1	none
O=C(C[C@H]1C[C@H](C(=O)N2CCCCC2)[C@@]2(CCc3ccccc3)c3[nH]c4ccc(Cl)cc4c3CCN2C1=O)NCCCn1ccnc1	none
CN(CCO)C(=O)c1c(NC(=O)c2ccccc2)sc2c1CCCC2	Apaf-1 act -362 | Rh110 interf act inactive | Apaf-1 act conf2 inactive
CCOc1ccc(-n2nc3ccc(N)cc3n2)cc1	none
COCCCn1c(=O)c2sccc2n(Cc2ccccc2C)c1=O	none
N#CC(c1nc2ccccc2nc1N1CCCC1)S(=O)(=O)c1ccccc1 (stereo not given)	none
CCOC(=O)c1cnc(-n2nc(C)cc2C)nc1NC1CCCCC1	none
CN1CCC[C@H]1c1cccnc1	none
CCn1c(SCC(=O)c2ccc(F)cc2)nnc1-c1ccoc1C	Apaf-1 act -223 | Rh110 interf act inactive | Apaf-1 act conf2 inactive
CN(C)c1ccc2nc3ccc(=[N+](C)C)cc-3sc2c1	none
S=c1[nH]nc(-c2ccncc2)n1/N=C/c1cn(-c2ccccc2)nc1-c1ccc(Cl)cc1	Apaf-1 act -59 | Rh110 interf act inactive | Apaf-1 act conf2 inactive
O=C(NCc1ccccc1)c1ccc(CN(c2ccccn2)S(=O)(=O)c2ccccc2)cc1	Apaf-1 act -115 | Rh110 interf act inactive | Apaf-1 act conf2 inactive
Cc1c(C(=O)OCC(=O)Nc2c(C)n(C)n(-c3ccccc3)c2=O)cccc1[N+](=O)[O-]	Apaf-1 act -93.3 | Rh110 interf act inactive | Apaf-1 act conf2 inactive
O=C(NNc1cc(N2CCCC2)nc(N2CCCC2)n1)c1ccc([N+](=O)[O-])cc1	none
Clc1ccc(N=c2ssnc2Cl)nc1	none
COc1ccc(Cl)cc1C(=O)OCC(=O)NC1CCCC(C)C1C (stereo not given)	Apaf-1 act -41 | Rh110 interf act inactive | Apaf-1 act conf2 inactive
CC[C@H](C)Cc1cn([C@@H](CCCCN)C(=O)NCCCCCCCCCCC(=O)N2CCNCC2)nn1	none
COc1ccc(-c2nn(-c3ccccc3)cc2/C=C(/C#N)C(N)=O)cc1[N+](=O)[O-]	Apaf-1 act -57 | Rh110 interf act inactive | Apaf-1 act conf2 inactive
CCc1ccc(OCC(=O)N/N=C2\CC(=O)c3ccccc32)cc1	none
N#CCCn1[nH]c(-c2ccccc2)cc1=O	none
O=C(CCCC(=O)OCC(Cl)=C(Cl)Cl)Nc1ccccc1F	Apaf-1 act -61.3 | Rh110 interf act inactive | Apaf-1 act conf2 inactive
Cc1cc(C(=O)N/N=C2\CC(=O)c3ccccc32)c(C)n1-c1ccc(F)cc1	none
CCN(CC)C1=CC2=CC(=C(C#N)C#N)CCC2CC1 (stereo not given)	Apaf-1 act -141 | Rh110 interf act active | Apaf-1 act conf2 -77
NC1=NC[C@H](Cc2ccc(O)cc2)N1CCC12CC3CC(CC(C3)C1)C2	none
CSCCC(NC(=O)c1ccccc1Br)C(=O)N1CCN(C(C)=O)CC1 (stereo not given)	none
C1=CC2c3ccccc3NC(c3ccncc3)C2C1 (stereo not given)	none
CN(C)CCCNC(=O)C[C@H]1C[C@H](C(=O)N2CCOCC2)[C@@]2(CCC3CCCC3)c3[nH]c4cc(-c5ccco5)ccc4c3CCN2C1=O	none
CCN(CC)c1ccc(S(=O)(=O)N2CCCCC2)cc1NC(=O)C1CSC2(C)CCC(=O)N12 (stereo not given)	none
Cc1nc2sccn2c(=O)c1CCN1CCC(=C(c2ccccc2)c2ccc(F)cc2)CC1	none
c1cc2c3c(cccc3c1)NC1(CCCCCC1)N2	none
COc1ccc(S(=O)(=O)N2CCCCCC2)cc1C(=O)N(C)CCOc1ccccc1	none
Cc1cccc(N2CCN(C(=O)c3ccc4nc(-c5ccco5)c(-c5ccco5)nc4c3)CC2C)c1 (stereo not given)	none
Cc1cc(C(=O)OCC(=O)NC(=O)c2cccn2C)c2ccccc2n1	Apaf-1 act -126.7 | Rh110 interf act inactive | Apaf-1 act conf2 inactive
C#CCOCCOCCOCCNc1nc(N2CCN(C(=O)[C@H]([C@@H](C)CC)n3cc([C@@H](N)CO)nn3)CC2)nc(N2CCN(C(=O)[C@H](Cc3cc4ccccc4[nH]3)n3cc([C@@H](N)C(C)CC)nn3)CC2)n1 (stereo not given in full)	none
O=C1Cc2ccccc2C(=O)N1OCc1ccc(Cl)cc1Cl	none
CN1CCN(S(=O)(=O)c2ccc(SCCOc3ccc(Cl)cc3)nc2)CC1	none
O=C(CN1CCc2cc3c(cc2C1)OCCCO3)Nc1cccc([N+](=O)[O-])c1	none
CCOC(=O)N1CCC(NC(=O)c2ccc3c(c2)sc2nc(-c4ccc(OC)cc4)cn23)CC1	none
